Hep lipid drop: hepatic lipid droplet formation modulation | AML12 mouse hepatocytes, oleate lipid droplets, BODIPY imaging | 0.4% of 240,000 active | inhibition, % at 6.5 µM;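 active = lipid droplet intensity inhibited by at least 50%, with more than 500 cells counted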
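material = mouse AML12 hepatocyte cell line, fixed after treatment | also added = 100 µM oleic acid challenge | doses = compound at 6.5 µM only | schedule = overnight exposure | technique = Image-based BODIPY and DAPI two-channel analysis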
SR-BI DiI inh: mouse SR-BI HDL lipid transfer inhibition | ldlA[mSR-BI] CHO cells, DiI-HDL uptake fluorescence, 3 h | AID 488896 | inhibition, % at 12.5 µM | Q61009 | 0.96% of 320,000 active;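 active = mean replicate inhibition of at least 70% and a set share of replicates each scoring 70 or more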;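 also: 0% = median of neutral control wells and 100% = median of positive control wells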
SR-BI DiI-HDL act: enhances SR-BI lipid uptake from DiI-HDL; CHO ldlA[mSR-BI] cells, DiI-HDL uptake fluorescence, 3 h; 100 = double the neutral-control signal; activation, % at 12.5 µM; 0.096% of 320,000 active; AID 504775;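 active = mean replicate activation of at least 60% and every replicate at or above 60%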;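 also: 0% = median plate neutral-control signal and 100% = twice that signal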
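Material: SR-BI-overexpressing, LDLR-lacking CHO cells; schedule: compound exposure 3 h, 37 °C; reagent: DiI-labelled HDL at 10 µg/mL final; technique: bottom-read fluorescence, 550/595 nm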
SMARCA2 act: SMARCA2 function activation, primary screen; 1% of 370,000 active; activation, % at 9.1 µM; MG213 cells, MMTV-luciferase reporter, dexamethasone, overnight; in the data active = activation above about 7.8%;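 also: 0% = vehicle wells and 100% = reference activator wells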
CR mimetic SO: caloric restriction mimetics inhibiting age-related superoxide in yeast; 0.18% of 330,000 active; S. cerevisiae aged cells, superoxide DHE fluorescence; stronger effect = lower value; superoxide response (% of plate mean), % at 10 µM;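 active = superoxide response under a set limit, about three screen SD below normal, cut at about 65% in these data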;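 also: yeast aged for seven days with compound at 30 °C before DHE staining; 100% = average MFI of all compound-treated wells on the plate with controls excluded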
AHR act: activators of human aryl hydrocarbon receptor | P35869 | AHR-responsive luciferase reporter cells, luminescence | activation, % at 5 µM | 2.5% of 320,000 active; in the data active = activation above about 47%;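 also: 0% = vehicle wells and 100% = reference agonist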
Numbers without * were called inactive; · = no result given. Shown are actives, neighbours in structure and some others; about 4.3% of the full set was active somewhere.

SMILES	Hep lipid drop	SR-BI DiI inh	SR-BI DiI-HDL act	SMARCA2 act	CR mimetic SO	AHR act
Cc1cc2c(nc1C)CCCN2S(=O)(=O)c1c(C)noc1C	·	·	·	-2	·	·
O=C(Nc1cccc(C(F)(F)F)c1)c1cc(-c2cccs2)on1	·	-3	3	-2	96	-7
CCOc1ccc(N(CC(=O)Nc2ccc(C)c(C)c2)S(C)(=O)=O)cc1	-3	-4	4	4	97	52*
COc1ccccc1NC(=O)CSc1nnc2ccc(-c3cccnc3)nn12	-3	-1	1	-2	103	58*
N#Cc1c(N)nc2c(c1N)CC(=O)N2c1ccc(Cl)cc1	8	11	-11	·	104	89*
COc1cc(C(=O)OCCN2CCOCC2)cc(OC)c1OC	·	-7	7	-1	105	0
COc1ccc(NC(=O)c2cc(-c3ccccn3)nc3ccccc23)c(OC)c1	·	55	-55	-2	102	9
Cc1cc(C)nc(Nc2nc(C)c3cc4c(cc3n2)OCO4)n1	-1	1	-1	-1	79	49*
O=C(N/N=C/c1c(-c2ccccc2)[nH]c2ccccc12)c1cccnc1	17	75*	-75	0	86	73*
CC(=O)Nc1cc(-c2cccc(C(=O)NCCN(C)C)c2)cn2c(-c3ccccc3)cnc12	·	·	·	-1	·	·
Cc1noc(C)c1C(=O)N1CCC(n2nnc3ncccc32)CC1	·	·	·	-2	·	·
O=[N+]([O-])c1cncc2[nH]cnc12	·	·	·	1	·	·
O=C(NC(CC1=CCCCC1)c1ccc2ccccc2c1)C(F)(F)F (configuration not stated)	·	·	·	-1	·	·
Nn1cc(-c2ccccc2)nc1SCC(=O)N1CCN(S(=O)(=O)c2ccccc2)CC1	6	-18	18	0	118	52*
CCOC(=O)c1cnc2c(cnn2C)c1NCc1ccc(OC)cc1	5	79*	-79	1	79	0
S=c1[nH]c(-c2ccccc2)cn1/N=C/c1cccs1	-8	16	-16	0	78	67*
CC(=O)n1c(Cl)c(NC(=O)CCl)c2ccccc21	3	-36	36	6	111	10
CCOC(=O)/C(C#N)=N/Nc1ccccc1C#N	-18	5	-5	0	114	10
Cc1ccc(C#N)c(SCCN2CCCCC2)n1	-3	-14	14	0	82	·
CCN(CC)C(=O)CSc1nc(N)c(C#N)c(-c2cccs2)c1C#N	-4	3	-3	6	105	77*
COC(=O)[C@@H](C)NC(=O)C(Cc1ccc2c(c1)OCO2)NC(C)=O (some centres not stated)	·	·	·	-2	·	·
CCN(CC)C(=O)[C@H]1C[C@@H]2[C@H](C[C@@H](c3ccccc3)[C@H]1C)N(c1ccc(F)cc1)C(=O)N2CCCOc1ccccc1	·	·	·	-6	·	·
CCOc1ccc(C(=O)Nc2ccc(N3CCCC3)cc2)cc1	5	77*	-77	-1	94	-2
O=C(NC(=S)NNC(=O)c1ccccc1O)c1cccc([N+](=O)[O-])c1	5	109*	-109	-3	97	-1
O=C(CSc1cc(Cl)ccc1Cl)NC1CCCc2ccccc21 (configuration not stated)	-46	41	-41	-2	104	5
SMILES	Hep lipid drop	SR-BI DiI inh	SR-BI DiI-HDL act	SMARCA2 act	CR mimetic SO	AHR act
CC1CCN(c2ccc(C(=O)O)cc2NS(=O)(=O)c2ccccc2[N+](=O)[O-])CC1	·	·	·	-1	·	·
CCCCN(CC)CCNC(=O)c1cc2c(-c3ccccc3F)nn(C)c2s1	2	48	-48	0	96	9
COC(=O)C1=C(C)NC(=S)NC1c1ccc(Br)cc1 (configuration not stated)	·	·	·	-3	·	·
O=S1(=O)c2c(NCc3ccco3)cccc2Oc2ccccc2CN1Cc1cn(Cc2ccccc2C(F)(F)F)nn1	·	·	·	-2	·	·
COCC(=O)N[C@H]1C[C@@H]2O[C@H](CO)CC[C@@H]2O[C@@H]1CCc1ccc(-c2ccccc2)cc1	·	·	·	-4	·	·
CCOC(=O)C1=CCC(c2ccccc2)N(S(C)(=O)=O)C1 (configuration not stated)	·	·	·	-2	·	·
COc1ccc(NC(=S)/N=C(\N)Nc2nc(C)c3ccccc3n2)cc1	-14	44	-44	-2	79	65*
Cc1ccc2c(c1)C1CS(=O)(=O)N(Cc3ccccc3)C(=O)N1C2 (configuration not stated)	·	·	·	-2	·	·
O=C(Nc1ccc2ccccc2c1)NC1CCCCN(Cc2cccc(Cl)c2)C1=O (configuration not stated)	·	·	·	1	·	·
O=C1Nc2ccccc2O/C1=C\c1c(F)cccc1Cl	19	10	-10	2	121	49*
COc1ccccc1NC(=O)c1ccc(NC(=O)CN2CCN(C(=O)c3ccco3)CC2)cc1	16	79*	-79	-4	103	0
CN1CCSc2ccc(C(=O)NCc3cccc(F)c3)cc21	-4	44	-44	0	115	67*
Cc1c(C(=O)NC2CCOC2)oc2c(F)cccc12 (configuration not stated)	16	7	-7	7	106	79*
CCN(CC)CCCNC(=O)c1cc2c(-c3ccc(Cl)cc3)nn(C)c2s1	·	63	-63	0	103	54*
Cc1cccc(N/N=C/c2ccccc2O)c1	0	36	-36	2	88	65*
CC(C)(C)c1nnc(NC(=O)COc2ccc3c(c2)OCO3)s1	·	-4	4	4	139	60*
CCn1c2ccccc2c2cc(C=NNC(=O)c3cc(-c4ccc(OC)cc4)n[nH]3)ccc21	·	·	·	4	·	·
O=C(O)CCCCN1C(=O)C=CC1=O	·	·	·	2	·	·
Fc1ccc(-c2cc3nc4c(c(N5CCOCC5)n3n2)CCCC4)cc1	·	76*	-76	1	105	5
Cc1nnc(-n2cccc2)s1	·	·	·	-1	·	·
COC(=O)N/N=C/c1cn(CCOc2ccccc2)c2ccccc12	-7	45	-45	4	104	47
COc1ccc(-c2ccc3c(n2)CCCN3S(=O)(=O)c2cccs2)cc1	·	·	·	-6	·	·
CCCc1nc2cc3c(cc2[nH]1)n(C)c(=O)n3C	·	-8	8	-3	106	75*
COc1ccc(-c2csc(Nc3ccc(C)cn3)n2)cc1OC	2	77*	-77	2	95	-7
Cc1ccc(NC(=O)C2Oc3ccccc3OC2C)cc1 (configuration not stated)	-10	16	-16	1	103	51*
Cc1ccc(N=C2NC(=O)/C(=C/c3cccn3C)S2)cc1C	2	·	·	0	98	7
